# From ChEMBL document CHEMBL4334468, “Exploring Mitochondria-Mediated Intrinsic Apoptosis by New Phytochemical Entities: An Explicit Observation of Cytochrome c Dynamics on Lung and Melanoma Cancer Cells” (J Med Chem, 2019)
# pIC50: −log10 of the molar value. Active and inactive are the calls of the source. The rule behind the calls is not given here.
# Columns and labels:
# A549 [1] = experiment: Antimetastatic activity in human A549 cells assessed as reduction in cell invasion at 10 nM by crystal violet staining based transwell chamber assay; assay type: functional
# Procedure, shortened: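 Invasion was measured in a transwell chamber, with cells moving across Matrigel toward the lower chamber. Invaded cells were imaged and quantified against untreated control.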
# A-375 [2] = experiment: Induction of apoptosis in human A375 cells assessed as induction of nuclear changes with DNA fragmentation at 1 uM by Hoechst 33342 nuclear staining based assay; assay type: functional, cell-based
# Procedure, shortened: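 Hoechst 33342 nuclear staining of treated A549 or A375 cells. Nuclear condensation and fragmentation were examined by fluorescence microscopy against untreated control.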
# A549 [3] = experiment: Suppression of cell number in human A549 cells at 20 uM by phase contrast microscopy; assay type: functional, cell-based
# A549 [4] = experiment: Antimetastatic activity in human A549 cells assessed as inhibition of cell migration rate at 1 nM incubated up to 24 hrs by scratch wound healing assay; assay type: functional, cell-based
# Procedure, shortened: (§1)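 Scratch wound healing assay. The cell-free zone was followed over time up to 24 h, with untreated control wells as reference. Closure was quantified as migration rate.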
# A-375 [5] = experiment: Antimetastatic activity in human A375 cells assessed as reduction in cell migration at 10 nM by crystal violet staining based transwell chamber assay; assay type: functional
# Procedure, shortened: (§2)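 Transwell chamber migration assay. Cells migrating to the lower side were imaged and quantified against untreated control.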
# A-375 [6] = experiment: Induction of apoptosis in human A375 cells at 1 uM by APOP assay; assay type: functional, cell-based
# A549 [7] = experiment: Antimetastatic activity in human A549 cells assessed as reduction in cell migration at 10 nM by crystal violet staining based transwell chamber assay; assay type: functional; procedure, shortened: as §2
# [8] = Antioxidant activity assessed as hydroxyl radical scavenging activity at 1 to 1000 ug/ml incubated for 1 hr; assay type: functional
# A549 [9] = experiment: Induction of apoptosis in human A549 cells at 1 uM by acridine orange-ethidium bromide assay; assay type: functional, cell-based
# Procedure, shortened: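 Cells were treated at 1 µM and then stained with acridine orange-ethidium bromide. Apoptosis was scored by fluorescence microscopy as a colour shift from green to yellow/red.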
# A549 [10] = experiment: Induction of apoptosis in human A549 cells assessed as cytochrome-c release after 3 to 4 hrs by Raman spectral imaging analysis; assay type: functional, cell-based
# A-375 [11] = experiment: Cytotoxicity in human A375 cells assessed as reduction in cell proliferation at 0.001 to 100 uM incubated for 24 to 48 hrs by BrdU incorporation assay; assay type: functional, cell-based
# Procedure, shortened: (§3)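 BrdU incorporation assay read colorimetrically. Absorbance of the developed colour is proportional to the BrdU incorporated into cells, taken as a measure of proliferation.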
# A-375 [12] = experiment: Induction of morphological changes in human A375 cells assessed as induction of membrane breakage, blebbing and leakage of intracellular components at 1 uM by atomic force microscopy; assay type: functional, cell-based
# A549 [13] = experiment: Induction of apoptosis related protein expression in human A549 cells assessed as increase in CD40L expression at 20 uM incubated for 12 hrs by apoptosis antibody array; assay type: functional, cell-based
# A-375 [14] = experiment: Induction of apoptosis in human A375 cells assessed as cytochrome-c release after 4 to 12 hrs by spectrophotometry; assay type: functional, cell-based
# A549 [15] = experiment: Induction of apoptosis in human A549 cells assessed as late apoptotic cells level at 1 uM incubated for 24 hrs by FITC-Annexin V staining based assay (reference value: 0.02%); assay type: functional
# A549 [16] = experiment: Cytotoxicity in human A549 cells assessed as reduction in cell proliferation at 0.001 to 100 uM incubated for 24 to 48 hrs by BrdU incorporation assay; assay type: functional, cell-based; procedure, shortened: as §3
# A549 [17] = experiment: Induction of apoptosis related protein expression in human A549 cells assessed as increase in p21 expression at 20 uM incubated for 12 hrs by apoptosis antibody array; assay type: functional, cell-based
# A-375 [18] = experiment: Induction of cell cycle arrest in human A375 cells assessed as accumulation at G2/M phase at 10 nM by propodium iodide staining based flow cytometric analysis; assay type: functional
# Procedure, shortened: (§4)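 DNA was stained with propidium iodide and analysed by flow cytometry. Histograms give the fraction of cells in G0/G1, S and G2/M phases.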
# A-375 [19] = experiment: Induction of DNA damage in human A375 cells by SERS spectral analysis; assay type: functional, cell-based
# A549 [20] = experiment: Cytotoxicity in human A549 cells assessed as reduction in cell viability at 0.001 to 100 uM incubated for 24 to 48 hrs by LDH assay; assay type: functional, cell-based
# Procedure, shortened: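 LDH released into the culture medium after plasma membrane damage was quantified and expressed as percentage cytotoxicity.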
# A-375 [21] = experiment: Induction of cell cycle arrest in human A375 cells assessed as accumulation at S phase at 10 nM by propodium iodide staining based flow cytometric analysis; assay type: functional; procedure, shortened: as §4
# A-375 [22] = experiment: Antimetastatic activity in human A375 assessed as inhibition of cell migration rate at 1 nM incubated up to 24 hrs by scratch wound healing assay; assay type: functional, cell-based; procedure, shortened: as §1
# A549 [23] = experiment: Induction of apoptosis in human A549 cells assessed as increase in caspase-9 levels at 1 uM incubated for 12 hrs by spectrofluorometry; assay type: functional, cell-based
# A549 [24] = experiment: Induction of apoptosis related protein expression in human A549 cells assessed as increase in p53 expression at 20 uM incubated for 12 hrs by apoptosis antibody array; assay type: functional, cell-based
# A549 [25] = experiment: Induction of DNA damage in human A549 cells after 4 hrs by Raman spectral imaging analysis; assay type: functional, cell-based
# A549 [26] = experiment: Induction of intracellular ROS generation in human A549 cells by DCFDA dye based fluorescence assay relative to control; assay type: functional, cell-based
# Procedure, shortened: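 Intracellular ROS in A549 cells was measured with the DCFDA probe over 1-100 µM, with paclitaxel as positive control. Readout is fold change in fluorescence intensity relative to untreated control.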
# A549 [27] = experiment: Induction of apoptosis related protein expression in human A549 cells assessed as increase in TNFalpha/beta expression at 20 uM incubated for 12 hrs by apoptosis antibody array; assay type: functional, cell-based
# A549 [28] = experiment: Induction of DNA damage in human A549 cells by SERS spectral analysis; assay type: functional, cell-based
# A549 [29] = experiment: Induction of cell cycle arrest in human A549 cells assessed as accumulation at G0/G1 phase at 10 nM by propodium iodide staining based flow cytometric analysis (reference value: 68%); assay type: functional; procedure, shortened: as §4
# A549 [30] = experiment: Induction of morphological changes in human A549 cells assessed as induction of membrane breakage, blebbing and leakage of intracellular components at 1 uM by atomic force microscopy; assay type: functional, cell-based
# A549 [31] = experiment: Induction of apoptosis in human A549 cells assessed as increase in caspase-2 levels at 1 uM incubated for 12 hrs by spectrofluorometry; assay type: functional, cell-based
# A549 [32] = experiment: Inhibition of mitochondrial membrane potential in human A549 cells at 1 uM by TMRE staining based assay; assay type: functional, cell-based
# A-375 [33] = experiment: Cytotoxicity in human A375 cells assessed as reduction in cell viability incubated for 48 hrs by MTT assay; assay type: functional, cell-based; conditions: Homo sapiens, A-375, 48 h; read-out: IC50
# Procedure, shortened: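 MTT viability assay on A375 melanoma, A549 lung adenocarcinoma and WI-38 normal lung fibroblast cells after 24 and 48 h treatment. IC50 values are in µM, expressed as mean ± SD.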
# A-375 [34] = experiment: Induction of mitochondrial membrane potential changes in human A375 cells at 1 uM by JC1 staining based fluorimetry; assay type: functional, cell-based
# Procedure, shortened: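 Mitochondrial membrane potential was assessed with the ratiometric dye JC1. Depolarization appears as lower red and higher green fluorescence, and the red/green intensity ratio was quantified.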
# A-375 [35] = experiment: Induction of apoptosis in human A375 cells assessed as increase in caspase-9 levels at 1 uM incubated for 12 hrs by spectrofluorometry; assay type: functional, cell-based
# A549 [36] = experiment: Induction of apoptosis in human A549 cells assessed as cytochrome-c release after 4 to 12 hrs by spectrophotometry; assay type: functional, cell-based
structure (smiles),measurement,setting,value
COc1cc(C2Oc3cc(-c4cc(=O)c5c(O)cc(O)cc5o4)ccc3OC2/C=C2\C(=O)ON=C2c2ccc(Cl)cc2)ccc1O (stereo unspecified),Activity,A549 [1],Active
same,Activity,A-375 [2],Active
same,Activity,A549 [3],Active
same,Activity,A549 [4],Active
same,Activity,A-375 [5],Active
same,Activity,A-375 [6],Active
same,Activity,A549 [7],Active
same,Activity,[8],Dose-dependent effect
same,Activity,A549 [9],Active
same,Activity,A549 [10],Active
same,Activity,A-375 [11],Active
same,Activity,A-375 [12],Active
same,Activity,A549 [13],Active
same,Activity,A-375 [14],Active
same,Activity,A549 [15],38%
same,Activity,A549 [16],Active
same,Activity,A549 [17],Active
same,Activity,A-375 [18],Active
same,Activity,A-375 [19],Active
same,Activity,A549 [20],Active
same,Activity,A-375 [21],Active
same,Activity,A-375 [22],Active
same,Activity,A549 [23],Active
same,Activity,A549 [24],Active
same,Activity,A549 [25],Active
same,Activity,A549 [26],Dose-dependent effect
same,Activity,A549 [27],Active
same,Activity,A549 [28],Active
same,Activity,A549 [29],31%
same,Activity,A549 [30],Active
same,Activity,A549 [31],Active
same,inhibition,A549 [32],Active
same,pIC50,A-375 [33],6.03
same,Activity,A-375 [34],Active
same,Activity,A-375 [35],Active
same,Activity,A549 [36],Active
